# Compound activity deposited in PubChem by The Scripps Research Institute Molecular Screening Center.
# SIAE inh – inhibitors of human sialic acid acetylesterase SIAE; Q9HAT2; SIAE FP-Rh probe binding, fluorescence polarization; inhibition, % at 9.66 µM; 370,000 compounds, 0.69% hits;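 active = inhibition above a cutoff: mean of compounds within the control limits plus 3 SD of those, cut at about 17% in these data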;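 note: 0% = plate median of compound wells and 100% = probe without SIAE protein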
# Target sequence (Q9HAT2 whole entry, looked up): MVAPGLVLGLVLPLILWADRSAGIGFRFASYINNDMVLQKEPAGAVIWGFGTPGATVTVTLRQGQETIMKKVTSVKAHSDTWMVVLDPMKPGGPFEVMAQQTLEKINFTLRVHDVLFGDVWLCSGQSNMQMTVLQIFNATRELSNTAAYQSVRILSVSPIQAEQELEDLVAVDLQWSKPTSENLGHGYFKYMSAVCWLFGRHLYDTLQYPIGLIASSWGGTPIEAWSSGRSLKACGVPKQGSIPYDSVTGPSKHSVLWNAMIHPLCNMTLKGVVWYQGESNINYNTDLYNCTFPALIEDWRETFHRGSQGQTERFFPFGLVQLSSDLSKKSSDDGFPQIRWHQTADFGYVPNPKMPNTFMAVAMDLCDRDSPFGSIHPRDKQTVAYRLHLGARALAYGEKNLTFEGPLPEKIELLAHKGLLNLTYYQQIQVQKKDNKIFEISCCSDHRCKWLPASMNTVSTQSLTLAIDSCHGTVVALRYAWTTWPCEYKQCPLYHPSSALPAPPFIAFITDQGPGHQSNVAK
# rCAG binder – molecules binding r(CAG) RNA repeats; r(CAG) RNA repeat, TO-PRO-1 dye displacement fluorescence; AID 651821; inhibition, % at 3 µM; 370,000 compounds, 1.3% hits;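 active = inhibition above the plate cutoff, the mean of all test compounds on that plate plus 3 SD, cut at about 35% in these data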;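 note: 0% = DMSO alone and 100% = 100 µM mitoxantrone as full dye displacement; higher means more dye released from RNA so lower well fluorescence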
# HTRA1 inh – blocks human HTRA1 serine peptidase. recombinant HTRA1, FP-rhodamine activity-based probe, fluorescence polarization. inhibition, % at 5.96 µM. 340,000 compounds, 0.5% hits. AID 504803; in the data active = inhibition above about 36%;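 note: 0% = enzyme with DMSO and 100% = wells lacking enzyme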
# mABHD4 FP – ABHD4 (mouse) inhibition, primary FP screen | Q8VD66 | purified mABHD4, FP-Rh probe fluorescence polarization | inhibition, % at 8.92 µM | 370,000 compounds, 0.54% hits | AID 720543;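 active = inhibition exceeding the mean over every tested compound plus 3 SD, cut at about 30% in these data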;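 note: 0% = plate median of compound wells and 100% = S159A mutant with DMSO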
#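 system = mouse ABHD4 enzyme, wild type | medium = HEPES pH 7.0, NaCl, Pluronic buffer | also added = FP-Rh probe | incubation = Enzyme–compound pre-incubation 45 min, then probe 60 min, both 25 °C | technique = fluorescence polarization, excitation 525 nm, emission 598 nm, BODIPY TMR filters | controls = S159A mutant high control, sample median low control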
# TCR CD3 inh – inhibitors of human TCR-CD3 interaction. AID 651800. TAMRA-labeled TCR probe fluorescence, biochemical. 360,000 compounds, 0.37% hits. inhibition, % at 9.4 µM;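 note: recombinant mutant TCR 2C K166C tagged with TAMRA read by polarization; 0% = receptor in buffer alone and 100% = receptor with positive control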
# BSA probe FL – interferes with TAMRA-BSA probe, flagging TCR-CD3 hits | TAMRA-labeled BSA probe fluorescence counterscreen | inhibition, % at 9.4 µM | shares compounds with TCR CD3 inh | 1,200 compounds, 10% hits; in the data active = inhibition above about 23%;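 note: 0% = buffer low control and 100% = reference high control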
# TCR-CD3 conf – confirmation of human TCR-CD3 interaction inhibitors; AID 652036; 1,200 compounds, 48% hits; inhibition, % at 9.4 µM; shares compounds with TCR CD3 inh; TAMRA-labeled TCR probe fluorescence binding assay
# Numbers without * were called inactive; / = not tested or not shown; + = active, no number. In the library only some 2.5% were active in any assay of this set; here they are far more common. Cut-off read from the data, not from the text of the source, unless noted: active = inhibition above about 19%; inactive = the rest.
SMILES,SIAE inh,rCAG binder,HTRA1 inh,mABHD4 FP,TCR CD3 inh,BSA probe FL,TCR-CD3 conf
CCOc1ccc(N=Nc2ccc(O)c3ncccc23)cc1,10,5,36,14,-1,/,/
Cc1ccc(-c2nn(-c3ccccc3)cc2C(=O)Nc2ccc(C)c(S(=O)(=O)N3CCOCC3)c2)cc1,-7,13,-32,-12,69*,30*,60*
CC1(C(=O)NS(=O)(=O)c2cccc(F)c2)CCN1C(=O)Cc1cccc2ccccc12 (stereo unspecified),-9,16,/,0,0,/,/
O=C(CP(=O)(c1ccccc1)c1ccccc1)N/N=C/c1cc(Br)cc(Br)c1O,11,4,29,4,50*,-9,51*
CCCOc1ccc(C(=O)Nc2ccc(S(=O)(=O)Nc3cc(C)nc(C)n3)cc2)cc1,-7,25,2,-6,1,/,/
CCOc1ccc(CNc2ccc(S(N)(=O)=O)cc2)cc1,7,0,-5,-1,152*,0,1
COc1ccc(-c2cn(-c3ccc(Cl)cc3)c3[n+]2CCCCC3)cc1,6,0,0,-3,34*,-6,0
O=C(CN1CCN(c2ccccc2)CC1)N1CCc2[nH]c3ccccc3c2C1,4,-4,8,5,22*,3,1
CCOc1cc(/C=N/N=C2/NC(=O)C(CC(=O)O)S2)ccc1OCc1ccc(Cl)cc1Cl (stereo unspecified),/,/,-3,/,/,/,/
CC(C)CC1NC(=O)c2ccc(Cl)cc2-n2c1nc1cc(F)ccc1c2=O (stereo unspecified),0,0,/,-10,170*,5,-2
Cc1cccc(Nc2nnc(SCC(=O)Nc3ccc(C(=O)O)cc3)s2)c1,-7,17,-7,-20,2,/,/
NS(=O)(=O)c1ccc(NC(=S)NCc2ccccc2)cc1,6,0,2,1,0,/,/
CC(C)CN(CCCNC(=O)CN1C(=O)CSc2ccc(S(=O)(=O)N3CCOCC3)cc21)CC(C)C,9,-3,-3,3,6,/,/
O=C(NNC(=O)c1cc(Cl)ccc1O)c1cccs1,0,-1,21,15,25*,-15,19*
CCCCN1CCc2c(c3ccccc3n2Cc2ccccc2)C1,1,4,-4,4,-2,/,/
C/C=C(\C)C(=O)OC1CC(C)(C)C[C@H]2C3=CC[C@@H]4[C@@]5(C)CCC(O[C@@H]6O[C@@H](C(=O)O)[C@@H](O)C(O[C@@H]7OC[C@H](O)[C@@H](O)[C@@H]7O[C@@H]7OC(CO)C(O)[C@@H](O)[C@@H]7O)C6O[C@@H]6OC(CO)C(O)C(O)C6O)[C@@](C)(CO)[C@@H]5CC[C@]4(C)[C@]3(C)CC(O)[C@@]12CO (stereo partly specified),-12,45*,-30,-9,9,/,/
COc1ccc(/C=N/Nc2cc(C)nc3c(C)cccc23)cc1,-4,20,-22,9,-4,/,/
O=S1(=O)N=C(Nc2ccc(N3CCOCC3)cc2)c2ccccc21,-3,3,1,2,2,/,/
CCN(CC)S(=O)(=O)c1ccc(NS(=O)(=O)c2ccc3oc(=O)[nH]c3c2)cc1,-9,8,1,-3,4,/,/
COc1cccc(/C=C/C(=O)c2ccc(NC3=NCCCS3)cc2)c1,5,-3,-30,14,10,/,/
N#CCC(=O)Nc1ccc(C(=O)OC(C(=O)Nc2cc(C(F)(F)F)ccc2Cl)c2ccccc2)cc1 (stereo unspecified),-97,30,-87,-70,47*,19,34*
CS/C(N)=N/N=C/c1cc(Br)cc(Br)c1O,-2,20,20,-3,35*,14,36*
O=S(=O)(NCCCCCNS(=O)(=O)c1ccccc1)c1ccccc1,6,1,5,1,2,/,/
CCc1c(C)sc(NC(=O)OC)c1C(=O)N1CCCCC1,8,8,12,15,19*,21,17
CN1CCN(C(=O)C2CCN(c3ncnc4c3nc3n4CCCCC3)CC2)CC1,-2,-7,9,0,8,/,/
SMILES,SIAE inh,rCAG binder,HTRA1 inh,mABHD4 FP,TCR CD3 inh,BSA probe FL,TCR-CD3 conf
NC(=O)[C@H]1CC2(CC(c3cccc(NC(=O)COc4ccc(Cl)cc4)c3)=NO2)CN1C(=O)C(c1ccccc1)c1ccccc1 (stereo partly specified),-82,13,-90,-75,32*,4,23*
CC1=NN(C(=O)c2ccccc2Br)C(O)(c2ccc(Cl)cc2)C1 (stereo unspecified),-8,-1,23,2,28*,-7,13
Cc1ccc(SC(CC(=O)c2ccc(F)cc2)C(=O)O)cc1 (stereo unspecified),8,1,2,-3,1,/,/
Cc1ccc(C(=O)Nc2cnc3ccccn3c2=O)cc1,-6,-2,5,-8,25*,-2,-3
COc1ccc(CCC(=O)NNC(=O)c2ccc(F)cc2)cc1,-2,-2,-1,2,0,/,/
CN(C)c1ccc(NC(=O)c2sc(SCC(=O)Nc3nccs3)nc2N)cc1,24*,8,5,18,5,/,/
O=c1c2ccccc2c(C=Nc2ccccc2O)c(O)n1-c1nccs1,-6,18,-1,1,61*,-10,50*
COc1ccccc1Oc1ccc(NC(=O)c2ccc(Cl)cc2)cc1,-5,2,-4,0,6,/,/
c1coc(CSSCc2ccco2)c1,2,22,22,28,20*,4,6
Cc1cc(C)cc(NC(=S)N2C3CCCC2CC(NC(=O)C2CC2)C3)c1 (stereo unspecified),8,2,-4,-7,4,/,/
CC(C)CC(=O)Nc1nc(=S)ss1,-1,-1,6,-2,8,/,/
C=CCc1cccc2cc(C(=O)NNC(=O)CC#N)c(=O)oc12,3,7,4,-3,29*,1,15
C/C(=N\NC(=O)C1CC1)c1ccc(N2CCOCC2)cc1,-1,-1,0,0,-2,/,/
O=C(COc1ccc(Cl)cc1Cl)Nc1ccccc1NS(=O)(=O)c1cccs1,-2,25,8,-1,6,/,/
O=C(N/N=C/c1sc(=O)[nH]c1-[n+]1ccc2ccccc2c1)c1ccccc1[O-],11,-12,35,16,33*,-9,24*
CC(OC(=O)c1ccc(NC(=O)CC#N)cc1)C(=O)Nc1nc(-c2ccccc2)cs1 (stereo unspecified),-39,32,-40,-12,35*,0,12
Cc1ccc(C(=O)N2CCN(c3cccc(C)c3C)CC2)o1,2,-9,-7,2,33*,3,-1
Cc1ccc2c(c1)C(=O)C(=O)N2Cc1ccc(F)cc1,6,5,-29,2,-8,/,/
COC(=O)Cn1c(=NC(=O)c2cc(-c3cccs3)nc3ccccc23)sc2cc(S(N)(=O)=O)ccc21,-64,31,-124,-105,57*,10,31*
Oc1ccccc1-c1cnc2cccnn12,4,0,/,4,24*,-2,-1
